Compound activity: PubChem, several laboratories
L major viab – Leishmania major promastigote growth inhibition, primary screen; Leishmania major promastigotes, resazurin fluorescence viability; inhibition, % at 10 µM; 9% of 200,000 active; AID 1063, 2008; in the data active = inhibition above about 50%;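 note: promastigotes grown with compound for 44 hours at 28 °C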
Autophagy HCS – autophagy modulators in MEF cells, primary screen, imaging, high-content, MEF GFP-LC3; MEF GFP-LC3 puncta imaging; test concentration mostly 10 µM; calls only at 10 µM (by protocol); 0.98% of 190,000 active;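 active = percentage of spot-positive cells more than 3 SD above its plate mean, without a fluorescence outlier flag or 80% toxicity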
PTEN del growth – growth suppression of PTEN-null HCT116, primary screen, cell-based, CellTiter-Glo. HCT116 PTEN-null viability, 60 h; stronger effect = lower value. viability, % at 10 µM. 1.2% of 140,000 active. AID 827, 2007;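 active = viability at or below a set limit, 4 SD under the median of all tested compounds, cut at about 3.7% in these data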;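 note: PTEN knockout HCT116 line with beta catenin targeted HCT116 as companion control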
Dynein cargo inh – inhibitors of GR-EGFP nuclear translocation, primary screen, dynein cargo transport inhibitor project, imaging, high-content, 3617.4 mouse cells; AID 1381, 2008; 0.47% of 220,000 active; test concentration mostly 20 µM; stimulated with dexamethasone, 1 µM; stronger effect = lower value; z-score, hits read low;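 active = plate z-score of nuclear minus cytoplasmic receptor signal below a set negative limit, without overly bright fluorescence or cell loss, cut at about -3.5 in these data, passing the limit was not always enough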;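 note: z-score of nuclear minus cytoplasmic ring GR-EGFP intensity difference per well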
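Buffer or medium: tet-free, stripped-serum medium; reagent: dexamethasone at 1.0 µM final, 30 min; incubation: 48 h induction, 1 h compound, 30 min dex at 37 °C; measured by: formaldehyde fixation, Hoechst nuclear stain, 10x automated fluorescence imaging; read-out: nuclear-to-cytoplasmic GR-EGFP distribution per well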
bCat KO growth – primary screen for growth suppressors in beta-catenin knockout HCT116 cells (colon tumor, human); 1.5% of 140,000 active; HCT116 beta-catenin knockout viability, CellTiter-Glo, 60 h; stronger effect = lower value; viability, % at 10 µM;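 active = viability at or under a set limit, the compound median less 4 SD, cut at about 6% in these data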
Of the large screens only hits and unclear results are named; the others gave an inactive call. Rows were chosen to be rich in hits. Some 9.2% of all compounds tested hit in one or more screens of this group.

COC(=O)C(CCCCNC(=O)c1ccc([N+](=O)[O-])cc1)NC(=O)c1ccc([N+](=O)[O-])cc1 (stereo not given)	none
O=C(CSc1ncccc1-c1nc2ccccc2[nH]1)N1CCN(c2ccccc2F)CC1	none
Cc1ccc(OCC(=O)N/N=C\c2c(C)n(C)c3ccccc23)c([N+](=O)[O-])c1	none
Cc1c(C)n(Cc2ccccc2)c2ccc(C(=O)OCCCN(C)C)cc12	L major viab 100 (no result: PTEN del growth, bCat KO growth)
O=C(N/C(=C\c1cccc([N+](=O)[O-])c1)C(=O)N1CCOCC1)c1ccc([N+](=O)[O-])cc1	none (no result: PTEN del growth, bCat KO growth)
OC(CN1CCN(Cc2ccc3c(c2)OCO3)CC1)c1c[nH]c2ccccc12 (stereo not given)	L major viab 91.3
COc1ccccc1NS(=O)(=O)c1cc(NC(=O)c2ccncc2)ccc1N1CCOCC1	none
CC1(C)CC(=O)C2=C(C1)N=C1c3ccccc3C(=O)C1C2c1ccc(Cl)cc1 (stereo not given)	L major viab 94
CCc1ccc(NC(=O)C(C)Oc2nnc(-c3cccs3)c(-c3cccs3)n2)cc1 (stereo not given)	L major viab 84
c1ccc2c(c1)[nH]c1c(N3CCSCC3)ncnc12	L major viab 86
CCOc1ncccc1C(=O)NCc1ccc(C)cc1	none
CCSc1nccc(-c2nn(-c3ccc(C)cc3)ccc2=O)n1	Autophagy HCS active
Cc1ccc(-c2csc(NC(=O)CSc3nc4ccccc4o3)n2)cc1	L major viab 81
Cc1ccccc1Nc1nc(N)nc(CSCC(=O)Nc2cccc(Br)c2)n1	L major viab 81
CCOC(=O)C1C(c2ccccc2)C(C(=O)OCC)S(=O)(=O)C(CCN(CC)CC)S1(=O)=O (stereo not given)	none (no result: PTEN del growth, bCat KO growth)
COc1ccc(-c2oc3ncnc(NCCCN4CCOCC4)c3c2-c2ccc(OC)cc2)cc1	L major viab 75
COc1ccc(Nc2nnc(SCC(=O)c3cc(C)n(CC4CCCO4)c3C)s2)cc1 (stereo not given)	L major viab 50.1
CN(C)CCC1CCN(c2cc(C#N)c(C#N)cc2[N+](=O)[O-])CC1	L major viab 55.2 (no result: PTEN del growth, bCat KO growth)
Cc1ccc2nc(NC(=S)NC(=O)c3cccs3)sc2c1	L major viab 58.9
Cn1c(N)c(C(=O)CSc2ncn[nH]2)c(=O)n(C)c1=O	none (no result: L major viab, Autophagy HCS, PTEN del growth, bCat KO growth)
CN(C)CCN(C(=O)c1ccc(S(=O)(=O)N(C)c2ccccc2)cc1)c1nc2cc3c(cc2s1)OCCO3	none (no result: L major viab, Autophagy HCS, PTEN del growth, bCat KO growth)
CCCC(=O)N1CCN(c2ccc(NC(=O)c3cccs3)cc2Cl)CC1	none (no result: PTEN del growth, bCat KO growth)
C/C(=N/NC(=O)CNS(=O)(=O)c1ccc(C)cc1)c1cccc([N+](=O)[O-])c1	none (no result: PTEN del growth, bCat KO growth)
Cc1ccc(C(=O)NCC(=O)OCC(=O)NCCc2ccccc2)s1	none (no result: PTEN del growth, bCat KO growth)
COc1cc(C(=O)NCCCc2nc3ccccc3n2Cc2cc(C)ccc2C)cc(OC)c1OC	L major viab 69
COc1ccc(C(C(=O)NC2CCCC2)N(C(=O)c2ccoc2C)c2cc(C)cc(C)c2)cc1 (stereo not given)	none
O=C(CSc1n[nH]c(-c2ccccc2F)n1)NCC(=O)Nc1ccc(F)c(F)c1F	none (no result: PTEN del growth, bCat KO growth)
CC(=O)Nc1ccc(-n2nnnc2SCC(=O)NCc2cccs2)cc1	none (no result: PTEN del growth, bCat KO growth)
COc1ccc(CCNC(=O)CCN2C(=O)c3cccc4cccc(c34)C2=O)cc1OC	none (no result: PTEN del growth, bCat KO growth)
CCN(CC)C(=O)CSc1nc(C)cc(C)n1	none (no result: PTEN del growth, bCat KO growth)
COC(=O)c1ccc(CN2CCN(CC=C(C)C)C(CCO)C2)cc1 (stereo not given)	L major viab 73 (no result: PTEN del growth, bCat KO growth)
CCOC(=O)Cn1cc(Cl)c(=O)c(Cl)c1	none (no result: L major viab, Autophagy HCS, PTEN del growth, bCat KO growth)
COc1cc(/C=C/C(=O)c2ccc(C)cc2)ccc1OCC#N	L major viab 98, PTEN del growth 2.0, bCat KO growth 5.6
O=C(COC(=O)c1cc(-c2cccc(Br)c2)nc2ccccc12)NCC1CCCO1 (stereo not given)	none (no result: PTEN del growth, bCat KO growth)
O=c1c2ccccc2nc2ccc(NCc3cccs3)nn12	none (no result: PTEN del growth, bCat KO growth)
COCCn1c(-c2ccco2)csc1=Nc1cccnc1	none
O=c1cc(-c2cccc([N+](=O)[O-])c2)[nH][nH]1	L major viab 58
CCCN1C(=O)/C(=C/c2c(NCCCOCC)nc3c(C)cccn3c2=O)SC1=S	Autophagy HCS active
O=S(=O)(c1ccc(Br)cc1)N1CCCN(Cc2cccc(F)c2)CC1	L major viab 85.6
COC(=O)c1c(NC(=O)CCNCc2ccco2)sc2c1CCC2	none (no result: L major viab, Autophagy HCS, PTEN del growth, bCat KO growth)
C/C(N)=C(/C#N)C(=O)COC(=O)CNS(=O)(=O)c1ccc(F)c(F)c1F	none (no result: PTEN del growth, bCat KO growth)
COc1ccc(NC(C)c2cc(Cl)ccc2O)cc1 (stereo not given)	none
